In ChEMBL document CHEMBL4270636, “5'-Chloro-2,2'-dihydroxychalcone and related flavanoids as treatments for prostate cancer” (Eur J Med Chem, 2018):
Blank lines part the entries; values can stand above or below the compound they belong to. Calls of active or inactive are those of the source. The rule behind the calls is not given here.

How the values were obtained:
Androgen receptor = target: T1, Androgen receptor (Homo sapiens, UniProt P10275); assay: Antagonist activity at AR in human LNCAP cells assessed as reduction in DHT-induced transcriptional activation after 24 hrs by luciferase reporter gene assay; format: cell-based
T1 sequence (P10275 whole entry): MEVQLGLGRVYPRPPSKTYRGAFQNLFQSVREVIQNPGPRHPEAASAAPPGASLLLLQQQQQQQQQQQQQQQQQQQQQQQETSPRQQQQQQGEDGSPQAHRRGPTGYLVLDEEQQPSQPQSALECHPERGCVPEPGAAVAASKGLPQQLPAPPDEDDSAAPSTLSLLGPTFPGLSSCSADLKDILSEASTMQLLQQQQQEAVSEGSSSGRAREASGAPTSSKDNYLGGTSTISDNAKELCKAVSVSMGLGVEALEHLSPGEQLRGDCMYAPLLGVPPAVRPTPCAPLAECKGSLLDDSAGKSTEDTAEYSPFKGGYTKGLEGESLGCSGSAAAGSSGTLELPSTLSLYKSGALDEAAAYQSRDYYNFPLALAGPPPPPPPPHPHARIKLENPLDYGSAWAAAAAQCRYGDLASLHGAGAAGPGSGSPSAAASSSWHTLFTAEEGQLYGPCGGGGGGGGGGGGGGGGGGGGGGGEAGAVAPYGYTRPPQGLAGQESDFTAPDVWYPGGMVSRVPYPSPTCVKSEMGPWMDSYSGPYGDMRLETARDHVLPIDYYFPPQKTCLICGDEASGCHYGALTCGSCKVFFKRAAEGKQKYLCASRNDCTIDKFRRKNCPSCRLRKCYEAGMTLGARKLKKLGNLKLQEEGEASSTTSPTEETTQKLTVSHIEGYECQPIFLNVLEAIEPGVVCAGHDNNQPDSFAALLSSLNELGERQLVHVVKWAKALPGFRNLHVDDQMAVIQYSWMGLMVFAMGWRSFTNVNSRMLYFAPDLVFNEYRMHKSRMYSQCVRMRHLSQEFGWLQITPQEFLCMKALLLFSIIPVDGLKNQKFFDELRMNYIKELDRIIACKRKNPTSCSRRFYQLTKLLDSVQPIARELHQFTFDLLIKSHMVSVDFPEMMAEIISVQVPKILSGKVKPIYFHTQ

[1] = target: T2, Androgen receptor (Homo sapiens) (UniProt P10275); assay: Antagonist activity at AR (unknown origin) expressed in human PC3 cells assessed as reduction in DHT-induced transcriptional activation at 3 to 10 uM after 24 hrs by luciferase reporter gene assay; format: cell-based
T2 sequence (whole entry): T1 sequence (P10275 whole entry)
Outline: (§1)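 PC-3 cells (AR-negative) co-transfected with wild-type or AR-V7 expression vector plus PSA promoter-luciferase reporter (pGL3PSAp-5.8, 0.5 ug/well); seeded 50,000/well, transfected after 24 h, treated with compounds ± 1 nM DHT for 24 h from 24 h post-transfection; lysed cells read for luciferase activity by luminometer.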

LNCaP [2] = assay: Antiproliferative activity against human LNCAP cells assessed as reduction in cell growth at 10 uM treated every 2 days for 4 days by hemocytometry; format: functional, cell-based
[3] = target: T2, Androgen receptor (Homo sapiens); assay: Antagonist activity at AR in human LNCAP cells assessed as reduction in DHT-induced cell growth at 1 to 3 uM treated for every 2 days for 4 days by hemocytometry; format: cell-based
LNCaP [4] = assay: Antiproliferative activity against human LNCAP cells assessed as reduction in cell growth treated every 2 days for 4 days by hemocytometry; format: functional, cell-based
PC-3 [5] = assay: Antiproliferative activity against human PC3 cells assessed as reduction in cell growth treated every 2 days for 4 days by hemocytometry; format: functional, cell-based
DU-145 = assay: Antiproliferative activity against human DU145 cells assessed as reduction in cell growth treated every 2 days for 4 days by hemocytometry; format: functional, cell-based
Homo sapiens = species on record: Homo sapiens; assay: Antiproliferative activity against human LNCaP-SF cells assessed as reduction in cell growth at 10 uM treated every 2 days for 4 days by hemocytometry; format: functional, cell-based
Outline: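 LNCaP-SF castration-resistant subline cultured 4 days with compound at stated concentrations, with or without 0.1 nM DHT; growth assessed by cell counting.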

[6] = tested on: Androgen receptor (Homo sapiens), P10275 [UNDEFINED MUTATION]; conditions: at 3 to 10 µM
[7] = tested on: Androgen receptor (Homo sapiens), P10275 [UNDEFINED MUTATION]; assay: Antagonist activity at AR V7 mutant (unknown origin) expressed in human PC3 cells assessed as reduction in DHT-induced transcriptional activation after 24 hrs by luciferase reporter gene assay; format: cell-based; outline: as §1
[8] = Antiproliferative activity against human PC3-TxR cells assessed as reduction in cell growth treated every 2 days for 4 days by hemocytometry; format: functional, cell-based
[9] = Antiproliferative activity against human PC3/TxR/CxR cells assessed as reduction in cell growth treated every 2 days for 4 days by hemocytometry; format: functional, cell-based
[10] = Antiproliferative activity against human DU145-TxR cells assessed as reduction in cell growth treated every 2 days for 4 days by hemocytometry; format: functional, cell-based
[11] = Antiproliferative activity against human DU145/TxR/CxR cells assessed as reduction in cell growth treated every 2 days for 4 days by hemocytometry; format: functional, cell-based; conditions: DU-145
A549 [12] = assay: Antiproliferative activity against human A549 cells assessed as reduction in cell growth after 72 hrs by sulforhodamine B assay; conditions: A549, 72 h
MDA-MB-231 = assay: Antiproliferative activity against human MDA-MB-231 cells assessed as reduction in cell growth after 72 hrs by sulforhodamine B assay; format: functional, cell-based; conditions: MDA-MB-231, 72 h
MCF7 = assay: Antiproliferative activity against human MCF7 cells assessed as reduction in cell growth after 72 hrs by sulforhodamine B assay; conditions: MCF7, 72 h
KB = assay: Antiproliferative activity against human KB cells assessed as reduction in cell growth after 72 hrs by sulforhodamine B assay
[13] = Antiproliferative activity against human KBVIN cells assessed as reduction in cell growth after 72 hrs by sulforhodamine B assay; format: functional, cell-based
PC-3 [14] = assay: Cell cycle arrest in human PC3 cells assessed as accumulation at Sub-G1 phase at 2 times IC50 after 24 to 48 hrs by propidium iodide staining based flow cytometry; format: functional
A549 [15] = assay: Cell cycle arrest in human A549 cells assessed as accumulation at G2/M phase at 3 times IC50 after 24 to 48 hrs by propidium iodide staining based flow cytometry; format: functional
A549 [16] = assay: Cell cycle arrest in human A549 cells assessed as accumulation at Sub-G1 phase at 3 times IC50 after 24 to 48 hrs by propidium iodide staining based flow cytometry; format: functional
PC-3 [17] = assay: Antitumor activity against human PC3 cells xenografted in C.B-17 SCID mouse assessed as tumor growth inhibition at 30 mg/kg, ip administered every 4 days measured during compound dosing; format: functional, organism-based
Outline: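 Male C.B-17 scid mice (purchased at 7 weeks) given 2.0×10⁶ PC-3 cells in 50% matrigel subcutaneously on dorsal side at 8 weeks; at ~50 mm³ tumor, randomized into groups of 5, dosing from second day at 30 mg/kg i.p. every 4 days; tumor volume and body weight followed; mean ± SD.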

IC50 (Androgen receptor): 3.5 µM
SMILES: COc1ccccc1/C=C/C(=O)c1ccccc1O

IC50 (Androgen receptor): > 10 µM
SMILES: COc1ccc2c(c1)C(=O)CC(c1ccccc1OC)O2 (centres undefined)

IC50 (Androgen receptor): > 10 µM
SMILES: COCOc1ccccc1/C=C/C(=O)c1cc(F)ccc1O

IC50 (Androgen receptor): < 1 µM
inhibition [1]: Active
Activity [3]: Active
IC50 (LNCaP [4]): 5.45 µM
IC50 (PC-3 [5]): 2.56 µM
IC50 (DU-145): 4.11 µM
inhibition [6]: inactive
SMILES: O=C1CC(c2ccccc2O)Oc2ccccc21 (centres undefined) [2'-HYDROXY-FLAVANONE]
Activity (LNCaP [2]): Active
Activity (Homo sapiens): Active

IC50 (Androgen receptor): 4.26 µM
SMILES: O=C1CC(c2ccccc2O)Oc2ccc(I)cc21 (centres undefined)

IC50 (Androgen receptor): 2.73 µM
SMILES: O=C1CC(c2ccccc2O)Oc2ccc(O)cc21 (centres undefined)

IC50 (Androgen receptor): 5.92 µM
SMILES: O=C(/C=C/c1ccc(O)cc1)c1cc(Cl)ccc1O

IC50 (Androgen receptor): < 1 µM
inhibition [1]: Active
inhibition [7]: Dose-dependent effect
Activity [3]: Active
IC50 (LNCaP [4]): 4.96 µM
IC50 (PC-3 [5]): 1.84 µM
IC50 (DU-145): 6.13 µM
IC50 (A549 [12]): 8.5 µM
IC50 (MDA-MB-231): 9.7 µM
IC50 (MCF7): 14.1 µM
IC50 (KB): 16.2 µM
SMILES: COc1ccccc1/C=C/C(=O)c1cc(Br)ccc1O
Activity (LNCaP [2]): Active
Activity (Homo sapiens): Active
IC50 [8]: 3.76 µM
IC50 [9]: 3.73 µM
IC50 [10]: 4.47 µM
IC50 [11]: 5.16 µM
IC50 [13]: 11.1 µM
Activity (PC-3 [14]): Active
Activity (A549 [15]): Active
Activity (A549 [16]): inactive
TGI (PC-3 [17]): inactive

IC50 (Androgen receptor): < 1 µM
IC50 (LNCaP [4]): > 10 µM
SMILES: O=c1cc(-c2ccccc2O)oc2ccccc12

IC50 (Androgen receptor): < 1 µM
IC50 (LNCaP [4]): 7.25 µM
IC50 (PC-3 [5]): 7.33 µM
IC50 (DU-145): > 10 µM
SMILES: COc1ccc(O)c(C(=O)/C=C/c2ccccc2OC)c1

IC50 (Androgen receptor): > 10 µM
SMILES: COc1ccccc1/C=C/C(=O)c1cc(Cl)ccc1O

IC50 (Androgen receptor): 2.87 µM
SMILES: O=C(/C=C/c1ccccc1O)c1cc(Br)cc(Br)c1O

IC50 (Androgen receptor): 5.01 µM
SMILES: COc1ccccc1/C=C/C(=O)c1cc(F)ccc1O

SMILES: CNC(=O)c1ccc(N2C(=S)N(c3ccc(C#N)c(C(F)(F)F)c3)C(=O)C2(C)C)cc1F
Activity (LNCaP [2]): inactive

IC50 (Androgen receptor): > 10 µM
SMILES: O=C1CC(c2ccccc2O)Oc2cc(O)ccc21 (centres undefined)

IC50 (Androgen receptor): 1.72 µM
SMILES: COc1ccccc1/C=C/C(=O)c1cc(I)ccc1O

IC50 (Androgen receptor): < 1 µM
IC50 (LNCaP [4]): 4.2 µM
IC50 (PC-3 [5]): 4.16 µM
IC50 (DU-145): 5.03 µM
SMILES: CC(C)Oc1ccccc1/C=C/C(=O)c1cc(Br)ccc1O

IC50 (Androgen receptor): 5.95 µM
SMILES: COc1cc(/C=C/C(=O)c2cc(Cl)ccc2O)ccc1O
